A selection follows.
PGC1a Ac signal = raises PGC1a acetylation signal in U2OS cells | activation, % at 15.6 µM | U2OS PGC1a acetylation AlphaScreen, overnight | 350,000 tested, 0.21% active;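 active = every replicate reaching activation of at least 50%, whatever the mean replicate activation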;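 note: hits raise the AlphaScreen acetylation signal above neutral controls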
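System: Flag-PGC1a/GCN5 U2OS cells | Quantity: 7000 cells/well | Times: Overnight compound treatment, 37 °C | Measured by: AlphaScreen proximity luminescence, anti-acetyl-lysine antibody | Dosing: One concentration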
A number is an active result.

What do the screens show for `O=C(C[C@@H]1C[C@@H]2c3cc(NC(=O)Nc4ccccc4F)ccc3O[C@@H]2[C@@H](CO)O1)NCc1ccc(Oc2ccccc2)cc1`?
PGC1a Ac signal: inactive

Results for CC1CN(S(=O)(=O)c2ccc(C(=O)NCCCn3ccnc3)cc2)CC(C)O1 (stereo not drawn) ?
PGC1a Ac signal: 411

Results for COc1ccc(C(=O)NCCCSC)cc1OC1CCN(C(C)C)CC1 ?
PGC1a Ac signal: inactive

Results for C[C@H](CO)N1C[C@H](C)[C@@H](CN(C)Cc2ccc(C(F)(F)F)cc2)OCc2cnnn2CCCC1=O ?
PGC1a Ac signal: inactive

Results for COc1ccccc1-c1ccc(C2[C@@H]3CN(S(=O)(=O)c4ccc(C)cc4)C[C@H]2N3)cc1 (stereo partly drawn) ?
PGC1a Ac signal: 95

What do the screens show for `O=C(O)C1C2CC3OC(=O)C1C3C2` (stereo not drawn)?
PGC1a Ac signal: inactive

How did CCCCOc1ccc(CNC(=O)NS(=O)(=O)c2ccc(OCC(C)C)cc2)cc1 do in these assays?
PGC1a Ac signal: inactive

What do the screens show for `Cc1cc2nc(/C=C/c3cccnc3)[nH]c2cc1C`?
PGC1a Ac signal: inactive

How did O=C(c1cc(C2CC2)on1)N1CCCC(N2CCN(c3cccc(C(F)(F)F)c3)CC2)C1 (stereo not drawn) do in these assays?
PGC1a Ac signal: inactive

What do the screens show for `CCCNC(=O)CN(C)C(=O)c1n[nH]c2ccccc12`?
PGC1a Ac signal: inactive

How did O=C(Nc1cccc2c1CCCC2)c1ccccc1Br do in these assays?
PGC1a Ac signal: inactive

Results for C[C@H]1CN([C@@H](C)CO)S(=O)(=O)c2ccc(-c3ccccc3)cc2O[C@@H]1CN(C)Cc1cccc(F)c1 ?
PGC1a Ac signal: inactive

How did NS(=O)(=O)c1ccc(CCNC2CC(=O)N(Cc3ccccc3)C2=O)cc1 (stereo not drawn) do in these assays?
PGC1a Ac signal: inactive

What do the screens show for `S=c1[nH]nc(-c2cc(-c3ccccc3)n[nH]2)n1/N=C/C(Br)=C/c1ccccc1`?
PGC1a Ac signal: 241.4

How did COCCn1c(C)c(C)c2c(NCCc3ccccc3)ncnc21 do in these assays?
PGC1a Ac signal: inactive

How did CC1(Cc2ccc(Cl)s2)C(=O)Nc2c(Cl)ccc(Cl)c21 (stereo not drawn) do in these assays?
PGC1a Ac signal: 65.3

How did O=C(Nc1ccccc1F)N1CCCCN2[C@H](CO)[C@H](c3ccc(C#Cc4ccccc4)cc3)[C@H]2C1 do in these assays?
PGC1a Ac signal: 72

Results for Cc1ccccc1NC(=O)CC1c2ccccc2CC(C)(C)N1C (stereo not drawn) ?
PGC1a Ac signal: inactive

How did CCc1oc2c(C)c(O)ccc2c(=O)c1-c1ccc2ccccc2n1 do in these assays?
PGC1a Ac signal: inactive

What do the screens show for `Cc1ccc(CNC(=O)CCS(=O)(=O)c2cc3c(cc2Cl)NC(=O)CO3)cc1`?
PGC1a Ac signal: inactive

How did NC(=O)c1sc2nc3c(c(-c4cccs4)c2c1N)CCCCC3 do in these assays?
PGC1a Ac signal: inactive

What do the screens show for `Oc1ccc(C2CNCCc3c2cc(O)c(O)c3Cl)cc1` (stereo not drawn)?
PGC1a Ac signal: inactive

How did COc1ccccc1C#Cc1ccc([C@H]2[C@H](C#N)N(C(=O)C3CCCC3)[C@H]2CO)cc1 do in these assays?
PGC1a Ac signal: inactive

Results for CCC1(CC)Cc2ccccc2-c2nc(CN(C)C)[nH]c(=O)c21 ?
PGC1a Ac signal: 53

How did COc1ccccc1OCCn1c(C(C)O)nc2ccccc21 (stereo not drawn) do in these assays?
PGC1a Ac signal: 57

Results for O=C1N(Cc2ccccc2)Cc2ccccc2[C@@H]2OC(c3ccc(OCCCO)cc3)=N[C@]12Cc1ccccc1 ?
PGC1a Ac signal: 52.0

Results for Cc1ccc(S(=O)(=O)N2CCN(C(=O)CSc3nc4ccccc4c(=O)[nH]3)CC2)c(C)c1 ?
PGC1a Ac signal: inactive

What do the screens show for `Cc1ccc(C)c(N2CCN(C(=O)CCCOc3cc(=O)n(C)c4ccccc34)CC2)c1`?
PGC1a Ac signal: 128

How did C[C@H]([C@@H](N)C(=O)N[C@@H](C(=O)O)[C@@H]1O[C@H](n2ccc(=O)[nH]c2=O)[C@@H](O)[C@H]1O)[C@@H](O)c1ccc(O)cn1 do in these assays?
PGC1a Ac signal: inactive

What do the screens show for `CC(C(=O)OCn1nnc2ccccc2c1=O)N1C(=O)c2ccccc2C1=O` (stereo not drawn)?
PGC1a Ac signal: inactive

Results for O=C(Cc1ccccn1)NCC[C@H]1CC[C@@H](NC(=O)Nc2ccc(C(F)(F)F)cc2)[C@@H](CO)O1 ?
PGC1a Ac signal: inactive

How did O=C(Cc1ccccc1)N1CC[C@@H]2[C@H]1c1cc(C#Cc3ccccc3)ccc1N[C@@H]2CO do in these assays?
PGC1a Ac signal: 64.2

What do the screens show for `COc1ccc(S(=O)(=O)N(C)C[C@@H]2Oc3ccc(NC(=O)CCN4CCOCC4)cc3C(=O)N([C@H](C)CO)C[C@H]2C)cc1`?
PGC1a Ac signal: inactive

How did COc1ccccc1-c1ccc2c(c1)O[C@@H](CN(C)Cc1ccc3c(c1)OCO3)[C@@H](C)CN([C@H](C)CO)S2(=O)=O do in these assays?
PGC1a Ac signal: 64

What do the screens show for `Cc1coc2cc3oc(=O)c(CCC(=O)NC4CC4)c(C)c3cc12`?
PGC1a Ac signal: 57

Results for O=C(CC1CC1)N[C@@H]1CC[C@@H](CCNS(=O)(=O)c2ccc(Cl)cc2)O[C@@H]1CO ?
PGC1a Ac signal: inactive

What do the screens show for `CCCOC(=O)c1ccc(-n2nnnc2SCC(=O)N2CCCCC2)cc1`?
PGC1a Ac signal: inactive

What do the screens show for `COc1ccc(CCn2c(-c3ccc(OC)cc3)nc3c(c(=O)c4ccccc4n3C)c2=O)cc1`?
PGC1a Ac signal: 109

Results for C[C@@H]1CN([C@H](C)CO)C(=O)c2cc(NC(=O)Cc3ccccc3)ccc2O[C@@H]1CN(C)Cc1ccncc1 ?
PGC1a Ac signal: inactive

How did COc1ccc(-c2cc(C(=O)O)[nH]n2)cc1OC do in these assays?
PGC1a Ac signal: inactive

Compound activity as filed in PubChem BioAssay.
